# NR2E3 ag-1: agonists of human nuclear receptor NR2E3; GST-NR2E3/biotin-RetCOR TR-FRET, 1536-well; inhibition of corepressor binding, % at 4.78 µM; 320,000 compounds, 0.12% hits; AID 2300;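 active = percent inhibition above the cutoff of mean plus 3 SD of all tested compounds, set per screening campaign, cut at about 20% in these data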;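 also: 0% = DMSO wells and 100% = biotin wells as full block of FRET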
# Target sequence (Q9Y5X4 whole entry, looked up): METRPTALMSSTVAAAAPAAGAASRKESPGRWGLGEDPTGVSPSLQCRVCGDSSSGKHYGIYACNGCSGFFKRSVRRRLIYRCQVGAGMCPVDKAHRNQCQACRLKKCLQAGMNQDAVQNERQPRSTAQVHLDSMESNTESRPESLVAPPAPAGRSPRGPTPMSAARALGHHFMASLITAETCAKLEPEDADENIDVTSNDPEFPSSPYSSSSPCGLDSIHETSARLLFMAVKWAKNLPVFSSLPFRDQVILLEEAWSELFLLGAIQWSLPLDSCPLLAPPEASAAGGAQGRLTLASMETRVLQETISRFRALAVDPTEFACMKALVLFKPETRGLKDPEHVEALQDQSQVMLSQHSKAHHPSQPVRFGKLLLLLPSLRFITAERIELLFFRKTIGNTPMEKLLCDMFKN
#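 System: GST-tagged NR2E3 plus biotinylated RetCOR corepressor; Amount: 1.35 nM GST-tagged NR2E3 final; Dosing: single nominal compound dose of 4.8 µM; Schedule: 5 h incubation at 4 °C; Technique: TR-FRET with europium anti-GST and streptavidin-D2, 340 nm excitation; Controls: biotin wells as high control, 0.6% DMSO wells as low control.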
# LMP1 NFkB inh: inhibitors of Epstein-Barr LMP1-induced NF-kappaB reporter; LMP1-induced NF-kappaB luciferase reporter cells, luminescence; inhibition, % at 12.5 µM; 350,000 compounds, 0.69% hits; in the data active = inhibition above about 41%;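 also: 0% = neutral control wells and 100% = reference inhibitor control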
# TROY signal inh: TROY signaling inhibition; Q293 LMP1-TROYcd NF-kB luciferase reporter, 4 h; inhibition, % at 10 µM; 360,000 compounds, 0.98% hits; AID 1347056;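 active = compounds whose plate-normalised and pattern-corrected inhibition of the luciferase reporter signal at the single screening dose is 50% or more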
# NR2E3 ag-2: agonists of human NR2E3 nuclear receptor; 360,000 compounds, 0.35% hits; Q9Y5X4; CHO-S Gal4-NCOR/VP16-NR2E3 two-hybrid, luciferase; inhibition of corepressor binding, % at 3.98 µM;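 active = inhibition above the mean of all tested compounds plus 3 SD, cut at about 70% in these data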;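 also: 0% = DMSO with NR2E3 transfected cells and 100% = cells lacking NR2E3 construct; higher means lower luciferase signal from less NR2E3 corepressor binding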
# HIF act: HIF pathway transcriptional activation; 300,000 compounds, 0.32% hits; activation, % at 7.5 µM (by protocol); U2OS HRE-luciferase reporter, luminescence; normalized: DMSO 0%, desferrioxamine 100%; AID 1910;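 active = mean activation of at least 10% of the iron chelator positive control signal, with at least half of replicates also reaching 10%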
# The depositor's hits bear a star; / = no result shown. The list is not random: actives were taken first. Their share in the collection is about 2%.
SMILES,NR2E3 ag-1,LMP1 NFkB inh,TROY signal inh,NR2E3 ag-2,HIF act
COc1ccccc1/C=N/NC(=Nc1ccc(C)cc1)c1nc2ccccc2s1,1,/,/,/,6
COc1ccccc1CNC(=O)COC(=O)c1cnc(C)cn1,/,-7,2,-9,/
Cc1ccc(C(=O)c2coc3c2C(=O)C(=O)c2ccccc2-3)cc1,3,-5,-3,-195,2
COc1ccccc1N1CCN(C(=S)Nc2cccc(C)c2)CC1,4,12,61*,14,0
COc1cc(C(=O)N2CCN(CCCc3ccccc3)CC2)cc(OC)c1OC,-2,12,-17,6,1
CCCCCCCCN1C(=O)[C@H](CC(=O)NCC2CCCCC2)C[C@@]2(C(=O)OCC)CCCC=C12,/,/,51*,-2,/
COc1cccc(-c2nn(C)c3sc(C(=O)N4CCN(c5ccccn5)CC4)cc23)c1,-3,22,62*,4,0
N#Cc1ccc(-c2ccc(OCC3CNC(=O)O3)cc2)cc1 (stereo not drawn),-4,-2,4,-28,0
COc1cccc(C2C3CN(C)CC=C3C(C#N)=C(N)C2(C#N)C#N)c1OC (stereo not drawn),2,0,2,-10,-2
COc1cc(OC)cc(C(=O)N2CCN(c3ccccn3)CC2)c1,0,-8,-7,-1,0
Cc1nc2c(-c3ccc(Cl)cc3)cnn2c(N)c1-c1ccc(F)cc1,1,-57,80*,32,0
CC1(C)CC2CC(C)(CN2C(=O)c2cc(-c3ccc(O)cc3)on2)C1 (stereo not drawn),-1,-12,62*,0,0
O=C(O)/C=C/C(=O)Nc1c(F)cccc1F,5,-5,-3,4,0
CC(C)Cn1c(-c2cccc(S(=O)(=O)N3CCOCC3)c2)n[nH]c1=S,/,71*,1,-15,/
COc1ccc(OC)c(NC(=O)C2(C)CCN2C(=O)C2(c3ccccc3)CCCC2)c1 (stereo not drawn),/,/,-9,13,/
CCOc1ccc2nc(NC(=O)c3ccc(OC)c(S(=O)(=O)N4CCOCC4)c3)sc2c1,4,-1,53*,-15,-1
Cc1ccccc1C(=O)/C=C1/SCC(=O)N1C,2,-5,9,-20,1
O=C(Nc1ccccc1)N(CCCN1CCOCC1)Cc1cc2cc3c(cc2[nH]c1=O)OCCO3,1,-11,23,-38,0
Cc1ccc(CN(C(=O)c2csnn2)C(C(=O)NC2CCCC2)c2ccccn2)cc1 (stereo not drawn),3,1,5,-7,-2
CCOC(=O)c1c(C)[nH]c(C(=O)N/N=C/c2ccc(OC)c(OC)c2)c1C,-2,4,-8,-4,1
CC(=O)Nc1ccc(S(=O)(=O)N2CCCC2)cc1,0,71*,-17,-23,-1
CNC(=O)c1nnsc1S(=O)(=O)c1ccc(Cl)cc1,/,68*,69*,23,-1
CCCC(=O)N1CCCC1(C)C(=O)Nc1cc(OC)c(OC)c(OC)c1 (stereo not drawn),/,/,7,-16,/
CCC(=O)NC(c1cccc([N+](=O)[O-])c1)c1c(OC(C)=O)ccc2ccccc12 (stereo not drawn),-1,-6,19,-28,0
CCN(Cc1ccccc1)C(=O)CCS(=O)(=O)c1cc2c(cc1Cl)NC(=O)CO2,1,-4,0,8,-1
SMILES,NR2E3 ag-1,LMP1 NFkB inh,TROY signal inh,NR2E3 ag-2,HIF act
CCC(C)n1c(NC(=O)c2ccccc2)c(C#N)c2nc3ccccc3nc21 (stereo not drawn),1,12,58*,-16,0
COc1ccc(Cl)cc1NC(=O)CN(C)C(=O)c1ccc(N2CCCCC2)c([N+](=O)[O-])c1,1,2,20,40,0
Cc1ccc(/C=C/C(=O)c2ccc(C)cc2)cc1,1,-10,-79,-31,3
CC(=O)NCCNC(=O)c1ccc(CSc2nc3ccccc3s2)cc1,3,28,69*,-62,-2
N#Cc1cc(Cl)c(NCC2CCCO2)cc1C#N (stereo not drawn),0,2,12,-22,-17
COc1cccc(/C=N/Nc2nc3ccccc3n3cnnc23)c1O,-2,22,-72,-30,2
Cn1c(Sc2ccc(Cl)cc2)c(C=O)c2ccccc21,12,22,55*,-24,1
CCCCCCCCCc1nc2sc3c(c2c(=O)n1NC(=O)c1ccccc1[N+](=O)[O-])CC(C)(C)OC3,-1,-3,58*,-17,0
O=S1(=O)CCN(OCc2ccc(Cl)cc2)CC1,-2,5,6,10,0
Cc1ccccc1/C=C1\SC(=S)N(/N=C/c2cc([N+](=O)[O-])ccc2O)C1=O,-4,-8,78*,1,0
CS(=O)(=O)N(Cc1ccc(Cl)cc1)c1ccc(C(=O)NCc2ccccn2)cc1,0,-8,19,-4,0
CCOc1ccc(S(=O)(=O)NCCC(=O)OCC(=O)NC(=O)c2cccn2C)cc1,/,2,19,-11,/
COc1ccc(C(=O)N2CCCN(C)CC2)cc1S(=O)(=O)N(C)Cc1ccccc1,4,0,4,-9,/
Cc1cccc(NC(=O)CN2C(=O)S/C(=C\c3ccc(O)c([N+](=O)[O-])c3)C2=O)c1,6,2,5,-17,-1
CCOC(=O)C1=C(O)/C(=C/c2ccc(CNC(=O)C(=O)Nc3ccc(C)cc3)o2)N=C1C,2,77*,7,-11,-1
COc1ccc(NC(=O)Nc2c(C)n(C)n(-c3ccccc3)c2=O)c(OC)c1,2,-1,5,18,-1
Cc1ccc(OCC(=O)Oc2c(C)cccc2C)cc1,1,-8,13,-29,0
COC(=O)Cc1c(C)c2ccc(OC3CCCCC3=O)cc2oc1=O (stereo not drawn),/,-4,-24,-38,3
O=C(NCCc1ccccc1)c1cccc(N2CCCC2=O)c1,-1,26,62*,-93,0
COc1ccc(CCNc2oc(COc3ccccc3Cl)nc2C#N)cc1OC,1,11,52*,-7,0
O=C(N/N=C/c1cc(Br)ccc1O)c1cccc(N2CCCC2=O)c1,-2,-4,-23,-14,42*
Cc1cccc(/C(N)=N/OC(=O)c2ccc(Cl)cc2Cl)c1,-1,-10,63*,-31,0
COCCNC(=O)C1(C)CCCN(C(=O)c2ccc3c(c2)CCO3)C1 (stereo not drawn),/,/,9,-13,/
CCCCNC(=O)c1sc(=S)n2c1[nH]c(=O)c1ccccc12,-1,-3,56*,24,1
COc1ccc2nc(C)cc(N/N=C/c3cccc(OC)c3O)c2c1,-3,5,-42,-5,-3
COc1cc(/C=N/NC(=Nc2ccc(C)cc2)c2nc3ccccc3s2)ccc1O,2,18,88*,91*,-3
NNC(=O)c1cc2ccccc2cc1O,-3,51*,21,41,0

# Screens: PubChem BioAssay, several laboratories
